Data reported in ChEMBL document CHEMBL3120090, “High-affinity recognition of HIV-1 frameshift-stimulating RNA alters frameshifting in vitro and interferes with HIV-1 infectivity” (J Med Chem, 2014).
Calls of active or inactive are those of the source. The calls are words filed in the database; no cut-off is given here.

Columns and labels:
[1] = Binding affinity to yeast tRNA after 10 mins by fluorescence titration analysis; set-up: species or system Saccharomyces cerevisiae
Method in brief: (§1)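 Solution fluorescence titration in 20 mM HEPES, 150 mM NaCl. Compound at 1 μM, titrated with unlabeled HIV-1 FSS RNA (10 μM stock), FSS DNA or yeast tRNA (40 μM stocks). 10 min equilibration after each addition. Quenching of benzo[g]quinoline fluorescence read in triplicate 1 min apart, corrected for dilution; KD from saturable quenching. Error is SD.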

[2] = tested on: Human immunodeficiency virus 1; experiment: Antiviral activity against HIV-1 NL4-3 assessed as reduction in viral infectivity in human TZM-bl cells at 20 uM after 48 hrs by firefly luciferase reporter gene assay; type: functional; set-up: scale not given: the % may be the effect or the level left
Method in brief: (§2)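 Single-round infectivity of VSV-G pseudotyped HIV-1 (pDHIV3-GFP, NL4-3 genes minus nef/env) made in transfected HEK293T producer cells. Compounds added to producers 4 h post-transfection; virions harvested at 24 h, filtered, normalized by p24 ELISA. TZM-bl cells (10,000/well) infected with 500 pg p24/well in triplicate for 48 h; LTR-driven firefly luciferase luminescence read. EC50 derived from concentration series.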

[3] = Cellular uptake in cytoplasm of HEK293FT cells at 50 uM measured for 12 hrs by fluorescence microscopy; type: ADME, cell-based; conditions: human
[4] = tested on: HEK293FT; experiment: Binding affinity to HIV-1 FSS RNA transfected in HEK293FT cells after 36 hrs by Renilla/firefly luciferase reporter gene assay; type: cell-based; conditions: Human immunodeficiency virus 1
Method in brief: (§3)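 HEK293FT cells (1.5 × 10^4/well) transiently transfected with pDualHIV(−1) or in-frame pDualHIV(0) Rluc–FSS–Fluc plasmid (0.2 μg). Compound (0–50 μM) added 5 h later, in triplicate, for 36 h at 37 °C. Fluc/Rluc ratio from lysate, expressed relative to untreated transfected cells (100%). Error is SEM.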

[5] = tested on: Human immunodeficiency virus 1; experiment: Antiviral activity against HIV-1 NL4-3 assessed as reduction in viral production […] after 24 hrs by fluorescence microscopy; type: functional, organism-based
Method in brief: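 HEK293T producer cells transfected with GFP-marked pseudotyped HIV-1 vector plus VSV-G and treated with compound 4 h after transfection. Proviral GFP expression imaged by fluorescence microscopy 24 h after treatment, before virions were harvested.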

[6] = Selectivity ratio of KD for yeast tRNA to KD for HIV-1 FSS RNA
Method in brief: (§4)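 Ratios of fluorescence-titration KD values (20 mM HEPES, 150 mM NaCl; compound 1 μM): KD for FSS DNA or total yeast tRNA divided by KD for HIV-1 FSS RNA.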

[7] = tested on: Human immunodeficiency virus 1; experiment: Binding affinity to HIV-1 FSS RNA in HBS buffer at pH 7.4 assessed as association rate by surface plasmon resonance analysis
Method in brief: (§5)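 RNA captured on SPR chips at low (~300 RU) and high (~1200 RU) density, each measured once. Compound flowed in HBS (0.01 M HEPES, 0.150 M NaCl, pH 7.4) at 60 μL/min over at least five concentrations, each injected at least twice. A 20 s 0.5 or 1 M NaCl pulse regenerated the chip where needed. Reference-subtracted, blank-corrected sensorgrams (association plus dissociation) were globally fit to 1:1 Langmuir; error is standard error of the fit.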

[8] = tested on: Human T-lymphotropic virus 2; experiment: Binding affinity to HTLV-2 FSS RNA up to 3 uM by surface plasmon resonance analysis
[9] = Binding affinity to HIV-1 FSS RNA in 20 mM HEPES buffer by surface plasmon resonance analysis in presence of 150 mM NaCl, 5 mM MgCl2 and 0.005 % tween-20; set-up: species or system Human immunodeficiency virus 1
Method in brief: (§6)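 SPR with HIV-1 FSS RNA captured on low-density (~300 RU) and high-density (~1200 RU) chips. Compound flowed at 50 μL/min in 20 mM HEPES, 150 mM NaCl, 5 mM MgCl2, 0.005% Tween-20. 0.5 or 1 M NaCl regeneration as needed. Each concentration injected at least twice. Kinetic constants and KD from individual fits of reference-subtracted sensorgrams.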

[10] = Selectivity ratio of KD for FSS DNA (unknown origin) to KD for HIV-1 FSS RNA; method in brief: as §4
[11] = Binding affinity to FSS DNA (unknown origin) after 10 mins by fluorescence titration analysis; method in brief: as §1
[12] = tested on: Human immunodeficiency virus 1; experiment: Increase in HIV-1 NL4-3 reverse transcriptase p66/51 level at 10 to 40 uM by Western blotting analysis; type: functional, organism-based
Method in brief: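 Pseudotyped virions from compound-treated producer cells, equal loads by p24 ELISA, pelleted through 20% sucrose at 100,000g. Western blot for RT and p24. Densitometry of nonsaturated bands gave p160/(p66+p51) and total RT/p24 ratios.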

[13] = (§7) Binding affinity to HIV-1 FSS RNA in HBS buffer at pH 7.4 assessed as dissociation rate by surface plasmon resonance analysis; set-up: species or system Human immunodeficiency virus 1; method in brief: as §5
[14] = Binding affinity to HIV-1 FSS RNA in HBS buffer at pH 7.4 by surface plasmon resonance analysis; set-up: species or system Human immunodeficiency virus 1; method in brief: as §5
[15] = tested on: HEK293FT; experiment: Binding affinity to HTLV-2 FSS RNA transfected in HEK293FT cells at 1 to 50 uM after 36 hrs by Renilla/firefly luciferase reporter gene assay; type: cell-based; conditions: Human T-lymphotropic virus 2
Method in brief: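 HEK293FT cells transiently transfected with pDualHTLV-2(−1) (Fluc made only via −1 frameshift at the HTLV-2 site) and treated 5 h later with compound (0–50 μM) in triplicate for 36 h at 37 °C. Fluc/Rluc ratio from lysate, relative to untreated transfected cells. Error is SEM.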

[16] = tested on: HEK293FT; experiment: Binding affinity to HIV-1 FSS RNA transfected in HEK293FT cells at 50 uM after 36 hrs by Renilla/firefly luciferase reporter gene assay; type: cell-based; conditions: Human immunodeficiency virus 1; method in brief: as §3
[17] = Binding affinity to HIV-1 FSS RNA after 10 mins by fluorescence titration analysis; set-up: species or system Human immunodeficiency virus 1; method in brief: as §1
[18] = Cellular uptake in nucleus of HEK293FT cells at 50 uM measured for 12 hrs by fluorescence microscopy; type: ADME, cell-based; conditions: human
[19] = tested on: Human immunodeficiency virus 1; experiment: Antiviral activity against HIV-1 NL4-3 infected in TZM-bl cells after 24 hrs
[20] = tested on: Human immunodeficiency virus 1; experiment: Antiviral activity against HIV-1 NL4-3 assessed as reduction in viral infectivity in human TZM-bl cells after 48 hrs by firefly luciferase reporter gene assay; type: functional, organism-based; conditions: Human immunodeficiency virus 1, NL4-3, TZM-bl; method in brief: as §2
[21] = Binding affinity to HIV-1 FSS RNA in 20 mM HEPES buffer assessed as dissociation rate by surface plasmon resonance analysis in presence of 150 mM NaCl, 5 mM MgCl2 and 0.005 % tween-20; set-up: species or system Human immunodeficiency virus 1; method in brief: as §6
[22] = tested on: Human immunodeficiency virus 1; experiment: Binding affinity to HIV-1 FSS RNA in 20 mM HEPES buffer assessed as association rate by surface plasmon resonance analysis in presence of 150 mM NaCl, 5 mM MgCl2 and 0.005 % tween-20; method in brief: as §6
[23] = Cytotoxicity against HEK293FT cells assessed as cell viability at <60 uM after 24 hrs by WST-1 assay; type: cell-based; conditions: human
Method in brief: (§8)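 HEK293FT cells at 80% confluence in DMEM/10% FBS exposed to compound (up to 0.5 mM) or a water control, in triplicate, for 24 h at 37 °C. WST-1 reagent then added for 2 h. Absorbance at 450 minus 690 nm, blank-corrected, plotted against concentration. Error is SD of three measurements.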

[24] = tested on: Human immunodeficiency virus 1; experiment: Antiviral activity against HIV-1 NL4-3 assessed as reduction in viral infectivity in human TZM-bl cells at 40 uM after 48 hrs by firefly luciferase reporter gene assay; type: functional; set-up: scale not given: the % may be the effect or the level left
[25] = Binding affinity to HIV-1 FSS RNA; set-up: species or system Human immunodeficiency virus 1
[26] = tested on: Human immunodeficiency virus 1; experiment: as §7; method in brief: as §5
[27] = Cytotoxicity against HEK293FT cells assessed as cell viability at >10 uM after 24 hrs by WST-1 assay; type: cell-based; conditions: human; method in brief: as §8

## CCc1nc2cc3ccccc3cc2cc1C(=O)N[C@@H](C/C=C\C[C@H](NC(=O)c1cc2cc3ccccc3cc2nc1CC)C(=O)N1CCC[C@H]1C(=O)N[C@@H](Cc1ccccc1)C(=O)NCCCN)C(=O)N1CCC[C@H]1C(=O)N[C@@H](Cc1ccccc1)C(=O)NCCCN
[1]
  Kd: 334 nM
[2]
  Activity: >90%
[3]
  Drug uptake: Active
[4]
  Activity: Dose-dependent effect
[5]
  Activity: Dose-dependent effect
[6]
  Ratio: 5
[7]
  Ka: 4.25 ×10⁴ /M/s
[8]
  Activity: inactive
[9]
  Kd: 71 nM
[10]
  Ratio: 4
[11]
  Kd: 265 nM
[12]
  Activity: Active
[13]
  Dissociation rate constant (koff): 4.11 ×10⁻³ /s
[14]; read-out: Kd
  Kd: 102 nM
[15]
  Activity: inactive
[16]
  Activity: > 50%
[17]
  Kd: 66 nM
[18]
  Drug uptake: Active
[19]
  Activity: Active
[20]
  EC50: 3900 nM
[21]
  Kd: 1.35 ×10⁻³ /s
[22]
  Ka: 2.17 ×10⁴ /M/s
[23]
  Activity: Non-toxic

## CCc1nc2cc3ccccc3cc2cc1C(=O)N[C@@H](C/C=C/C[C@H](NC(=O)c1cc2cc3ccccc3cc2nc1CC)C(=O)N1CCC[C@H]1C(=O)N[C@@H](Cc1ccccc1)C(=O)NCCCN)C(=O)N1CCC[C@H]1C(=O)N[C@@H](Cc1ccccc1)C(=O)NCCCN
[1]
  Kd: 217 nM
[3]
  Drug uptake: Active
[4]
  Activity: Dose-dependent effect
[5]
  Activity: Dose-dependent effect
[6]
  Ratio: 2.14
[7]
  Ka: 3.99 ×10⁴ /M/s
[8]
  Activity: inactive
[9]
  Kd: 96 nM
[11]
  Kd: 118 nM
[12]
  Activity: Active
[13]
  Dissociation rate constant (koff): 3.75 ×10⁻³ /s
[14]; read-out: Kd
  Kd: 89 nM
[15]
  Activity: inactive
[16]
  Activity: > 50%
[17]
  Kd: 101 nM
[24]
  Activity: >90%
[18]
  Drug uptake: Active
[19]
  Activity: Active
[20]
  EC50: 25600 nM
[21]
  Kd: 3.46 ×10⁻³ /s
[22]
  Ka: 3.68 ×10⁴ /M/s
[23]
  Activity: Non-toxic

## C=CC[C@H](NC(=O)c1cc2cc3ccccc3cc2nc1CC)C(=O)N1CCC[C@H]1C(=O)N[C@@H](Cc1ccccc1)C(=O)NCCCN
[7]
  Ka: 1.16 ×10³ /M/s
[8]
  Activity: inactive
[13]
  Dissociation rate constant (koff): 2.25 ×10⁻² /s
[14]; read-out: Kd
  Kd: 19500 nM
[17]
  Kd: 409 nM

## CCc1nc2cc3ccccc3cc2cc1C(=O)N[C@@H](C/C=C/C[C@H](N)C(=O)N1CCC[C@H]1C(=O)N[C@@H](Cc1ccccc1)C(=O)NCCCN)C(=O)N1CCC[C@H]1C(=O)N[C@@H](Cc1ccccc1)C(=O)NCCCN
[7]
  Ka: 7.71 ×10³ /M/s
[8]
  Activity: inactive
[13]
  Dissociation rate constant (koff): 1.63 ×10⁻¹ /s
[14]; read-out: Kd
  Kd: 20700 nM

## CN(C)CCCNC(=N)c1ccc(C(=N)NCCCN(C)C)cc1
[25]
  Kd: 360000 nM

## NCCCNC(=O)[C@H](Cc1ccccc1)NC(=O)[C@@H]1CCCN1C(=O)[C@@H](N)C/C=C\C[C@H](N)C(=O)N1CCC[C@H]1C(=O)N[C@@H](Cc1ccccc1)C(=O)NCCCN
[8]
  Activity: inactive

## CCc1nc2cc3ccccc3cc2cc1C(=O)N[C@@H](C/C=C\C[C@H](N)C(=O)N1CCC[C@H]1C(=O)N[C@@H](Cc1ccccc1)C(=O)NCCCN)C(=O)N1CCC[C@H]1C(=O)N[C@@H](Cc1ccccc1)C(=O)NCCCN
[7]
  Ka: 4.58 ×10³ /M/s
[8]
  Activity: inactive
[13]
  Dissociation rate constant (koff): 1.21 ×10⁻² /s
[14]; read-out: Kd
  Kd: 2760 nM

## NCCCNC(=O)[C@H](Cc1ccccc1)NC(=O)[C@@H]1CCCN1C(=O)[C@@H](N)C/C=C/C[C@H](N)C(=O)N1CCC[C@H]1C(=O)N[C@@H](Cc1ccccc1)C(=O)NCCCN
[4]
  Activity: inactive
[7]
  Activity: inactive
[8]
  Activity: inactive
[26]
  Activity: inactive
[14]
  Kd: Not Active
[16]
  Activity: inactive
[24]
  Activity: Active

## CCc1nc2cc3ccccc3cc2cc1C(=O)N[C@@H](CSSC[C@H](NC(=O)c1cc2cc3ccccc3cc2nc1CC)C(=O)N1CCC[C@H]1C(=O)N[C@@H](Cc1ccccc1)C(=O)NCCCN)C(=O)N1CCC[C@H]1C(=O)N[C@@H](Cc1ccccc1)C(=O)NCCCN
[3]
  Drug uptake: Active
[4]
  Activity: 25%
[7]
  Ka: 1.07 ×10⁴ /M/s
[13]
  Dissociation rate constant (koff): 7.92 ×10⁻³ /s
[14]; read-out: Kd
  Kd: 741 nM
[15]
  Activity: inactive
[18]
  Drug uptake: Active
[27]
  Activity: Toxic

## CCc1nc2ccccc2cc1C(=O)N[C@@H](C/C=C/C[C@H](NC(=O)c1cc2ccccc2nc1CC)C(=O)N1CCC[C@H]1C(=O)N[C@@H](Cc1ccccc1)C(=O)NCCCN)C(=O)N1CCC[C@H]1C(=O)N[C@@H](Cc1ccccc1)C(=O)NCCCN
[7]
  Ka: 1.62 ×10³ /M/s
[13]
  Dissociation rate constant (koff): 7.5 ×10⁻³ /s
[14]; read-out: Kd
  Kd: 4660 nM

## CC(C)(C)NC(=O)[C@@H]1CN(Cc2cccnc2)CCN1C[C@@H](O)C[C@@H](Cc1ccccc1)C(=O)N[C@H]1c2ccccc2C[C@H]1O [INDINAVIR]
[20]
  EC50: 14.8 nM
